Test results taken from PubChem BioAssay.
Unmarked numbers belong to inactive results. The source made the active and inactive calls.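 Rule for the calls: active = growth inhibition above 25% in both replicates, a cutoff set 3 SD above the mean; inconclusive = above 25% in only one replicate; inactive = the rest.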

Assay: OD615 S. cerevisiae growth inhibition, permissive medium, pilot counter-assay, permissive growth control for S. cerevisiae lifespan shortening project (AID 705)
Conditions: OD615, 24 h, at 10 µM, hits give high values
In short: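 assay system = Saccharomyces cerevisiae strain carrying genetically modified DeaD replicative-lifespan system | technique = absorbance (optical density) at 615 nm | buffer or medium = permissive raffinose/galactose medium | timing = cells pre-grown 4 h, then 24 h compound exposure, 30 °C humidified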

**Q.** With `COc1ccccc1N=Cc1c(O)n(C)c(=O)n(C)c1=O` as the molecule, how does the growth inhibition read?
**A.** -6.69%

**Q.** With `COc1ccc(N2C(=O)CC(N3CC=C(c4ccccc4)CC3)C2=O)cc1` (stereo not given) as the molecule, how does the growth inhibition read?
**A.** -17.8%

**Q.** With `Cc1ccc2occ(CN3CC4CC(C3)c3cccc(=O)n3C4)c(=O)c2c1` (stereo not given) as the molecule, how does the growth inhibition read?
**A.** -16.2%

**Q.** Which growth inhibition does the source give for `Cc1cc(OCC(=O)OC(C)(C)C)c2c3c(c(=O)oc2c1)CCC3` here?
**A.** -8.29%

**Q.** With `O=C(c1ccccc1)c1cn(CC(=O)N2CCCC2)c2ccccc12` as the molecule, how does the growth inhibition read?
**A.** -15.1%

**Q.** Which growth inhibition does the source give for `CC12CN3CC(C)(CN(C1)P3(=O)Oc1ccccc1)C2=O` (stereo not given) here?
**A.** -3.04%

**Q.** For `COc1ccc(C2C(C(=O)N3CCC4(CC3)OCCO4)c3cc(OC)c(OC)cc3C(=O)N2C)cc1` (stereo not given), which growth inhibition is on record?
**A.** -15.2%

**Q.** With `c1ccc2sc(C3CCCNC3)nc2c1` (stereo not given) as the molecule, how does the growth inhibition read?
**A.** -10.6%

**Q.** For `CCOC(=O)C1CCN(/C=C2/C(=O)NC(=O)N(c3ccc(OCC)cc3)C2=O)CC1`, which growth inhibition is on record?
**A.** -11.5%

**Q.** For `c1cncc(C2CCCCN2Cc2ccc3c(c2)OCO3)c1` (stereo not given), which growth inhibition is on record?
**A.** -6.18%

**Q.** With `COc1cc2c(cc1OC)-c1c(OC)c(OC)cc3c1C(C2)N(C)CC3` (stereo not given) as the molecule, how does the growth inhibition read?
**A.** -13.1%

**Q.** For `O=C(O)c1cc2ccccc2oc1=O`, which growth inhibition is on record?
**A.** -21.9%

**Q.** With `O=c1c2ccccc2nc(-c2ccco2)n1-c1ccccn1` as the molecule, how does the growth inhibition read?
**A.** -12.2%

**Q.** With `Cc1cccnc1-n1c(-c2ccco2)nc2ccccc2c1=O` as the molecule, how does the growth inhibition read?
**A.** -5.46%

**Q.** With `Nc1ccc(S(=O)(=O)N2CC3CC(C2)c2cccc(=O)n2C3)cc1` (stereo not given) as the molecule, how does the growth inhibition read?
**A.** 1.94%

**Q.** Which growth inhibition does the source give for `O=C(CN1CC(c2ccccc2)CC1=O)Nc1cccc(F)c1` (stereo not given) here?
**A.** -10.1%

**Q.** With `CN(C)C1(c2nnnn2-c2ccc(Cl)cc2)CCCCC1` as the molecule, how does the growth inhibition read?
**A.** -14.4%

**Q.** With `O=c1cccc2n1CC1CC2CN(Cc2ccc3c(c2)OCO3)C1` (stereo not given) as the molecule, how does the growth inhibition read?
**A.** -5.27%

**Q.** For `O=C(Nc1ccccc1OC(=O)N1CCCCC1)N1CCCCC1`, which growth inhibition is on record?
**A.** -8.28%

**Q.** For `CCOC(=O)c1c(C)n(Cc2ccco2)c2ccc(OC)cc12`, which growth inhibition is on record?
**A.** 3.7%

**Q.** With `Cc1cc(Br)ccc1N1C(=O)CC(=O)NC1=O` as the molecule, how does the growth inhibition read?
**A.** -12.1%

**Q.** Which growth inhibition does the source give for `O=C(O)C1CN2CCC1CC2` (stereo not given) here?
**A.** -6.59%

**Q.** For `O=C(Cc1ccccc1)Oc1cccc(N2C(=O)CCC2=O)c1`, which growth inhibition is on record?
**A.** -15.7%

**Q.** With `CCOc1ccc(-n2c(CC)nc3ccccc3c2=O)cc1` as the molecule, how does the growth inhibition read?
**A.** -2.47%

**Q.** With `CCOc1ccccc1C1SCC(=O)Nc2c1c(=O)[nH]n2C(CC)CC` (stereo not given) as the molecule, how does the growth inhibition read?
**A.** -3.42%

**Q.** With `C=Cn1ccnc1P(=S)(c1ccn(C)c1)c1nccn1C=C` as the molecule, how does the growth inhibition read?
**A.** -2.8%

**Q.** With `O=c1cccc2n1CC1CC2CN(C(c2ccccc2)c2sc3ncnn3c2O)C1` (stereo not given) as the molecule, how does the growth inhibition read?
**A.** 4.58%

**Q.** With `O=c1c2ccccc2nc(-c2cccs2)n1-c1cnccn1` as the molecule, how does the growth inhibition read?
**A.** -10.5%

**Q.** Which growth inhibition does the source give for `C=Cn1ccnc1P(=S)(c1c(C)nn(-c2ccccc2)c1C)c1nccn1C=C` here?
**A.** 0.15%

**Q.** With `O=C(CN1CC(c2ccccc2)CC1=O)Nc1ccc(F)cc1` (stereo not given) as the molecule, how does the growth inhibition read?
**A.** -15.6%

**Q.** With `Cc1ccnc(-n2c(C)nc3ccccc3c2=O)c1` as the molecule, how does the growth inhibition read?
**A.** -1.76%

**Q.** For `CCCCCn1c(=O)c(C(=O)Nc2ccncc2)c(O)c2ccccc21`, which growth inhibition is on record?
**A.** 92.1% (active)

**Q.** Which growth inhibition does the source give for `C=Cn1ccnc1P(=S)(c1cc(N(CC)CC)ns1)c1nccn1C=C` here?
**A.** -0.585%

**Q.** With `O=C1CC(=O)N(c2ccc(Cl)cc2Cl)C(=O)N1` as the molecule, how does the growth inhibition read?
**A.** -10.7%

**Q.** Which growth inhibition does the source give for `COc1ccc(CC2C(=O)NC(=O)N(c3ccccc3)C2=O)c(OC)c1` (stereo not given) here?
**A.** -13.5%

**Q.** For `O=C(c1ccc2c(c1)OCO2)N1CCC2(CC1)OCCO2`, which growth inhibition is on record?
**A.** -5.96%

**Q.** With `CCOC(=O)C1SC2(C(F)(F)C(F)F)CC1(O)c1c(c(OC)c3occc3c1OC)O2` (stereo not given) as the molecule, how does the growth inhibition read?
**A.** -4.93%

**Q.** With `CN1CC=C(c2c[nH]c3ccccc23)CC1` as the molecule, how does the growth inhibition read?
**A.** 0.43%

**Q.** Which growth inhibition does the source give for `CC12CN3CC(C)(CN(C1)C3c1ccco1)C2=O` (stereo not given) here?
**A.** -8.88%

**Q.** Which growth inhibition does the source give for `COc1cc(CN2CC3CC(C2)c2cccc(=O)n2C3)cc(OC)c1OC` (stereo not given) here?
**A.** -11.8%
